Source: PubChem BioAssay (The Scripps Research Institute Molecular Screening Center)
SIAE primary – human SIAE inhibitors, primary screen, biochemical, fluorescence polarization, FP-Rh probe, 1536-well HTS. Sialate O-acetylesterase (Homo sapiens), Q9HAT2. SIAE FP-Rh probe binding. inhibition, % at 9.66 µM. 370,000 compounds, 0.69% hits. AID 1053197, 2014;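 active means inhibition above a cutoff: mean of compounds within the control limits plus 3 SD of those, cut at about 17% in these data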;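 further: 0% = plate median of compound wells and 100% = probe without SIAE protein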
mABHD4 FP – ABHD4 inhibitors, primary screen, biochemical, fluorescence polarization, mouse; purified mABHD4, FP-Rh probe fluorescence polarization; inhibition, % at 8.92 µM; 370,000 compounds, 0.54% hits; AID 720543, 2013;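 active means inhibition exceeding the mean over every tested compound plus 3 SD, cut at about 30% in these data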;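 further: 0% = plate median of compound wells and 100% = S159A mutant with DMSO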
Target sequence (Q8VD66 whole entry, looked up): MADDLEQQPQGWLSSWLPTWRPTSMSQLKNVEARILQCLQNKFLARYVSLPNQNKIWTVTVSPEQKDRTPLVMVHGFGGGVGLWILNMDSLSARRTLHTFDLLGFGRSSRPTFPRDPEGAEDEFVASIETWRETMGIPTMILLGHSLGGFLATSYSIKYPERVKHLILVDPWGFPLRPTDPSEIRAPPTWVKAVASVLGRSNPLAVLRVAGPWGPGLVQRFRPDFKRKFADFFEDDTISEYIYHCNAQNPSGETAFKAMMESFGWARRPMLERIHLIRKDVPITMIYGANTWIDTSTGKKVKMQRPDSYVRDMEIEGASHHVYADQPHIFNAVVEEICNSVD
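system = mouse ABHD4 enzyme, wild type | medium = HEPES pH 7.0, NaCl, Pluronic buffer | also added = FP-Rh probe | incubation = Enzyme–compound pre-incubation 45 min, then probe 60 min, both 25 °C | technique = fluorescence polarization, excitation 525 nm, emission 598 nm, BODIPY TMR filters | controls = S159A mutant high control, sample median low control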
TCR CD3 inh – inhibitors of human TCR-CD3 interaction, primary screen, biochemical, fluorescence, TAMRA-labeled TCR probe | inhibition, % at 9.4 µM | 360,000 compounds, 0.37% hits | AID 651800, 2012; in the data active means inhibition above about 19%;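 further: recombinant mutant TCR 2C K166C tagged with TAMRA read by polarization; 0% = receptor in buffer alone and 100% = receptor with positive control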
Tn7 DDE FP – inhibitors of Tn7 peptide binding to fibrin DD(E), primary screen, biochemical, fluorescence polarization, human fibrin, Tn7 probe; AID 720508, 2013; 370,000 compounds, 0.13% hits; inhibition, % at 8.3 µM; FP displacement of FITC-Tn7 peptide from fibrin DD(E); 0% = median of compound wells per plate;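 active means inhibition above the mean of compounds falling within the control limits plus 3 SD of them, cut at about 14% in these data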;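 further: 0% = plate median of compound wells and 100% = 10 µM Aha-Tn7 peptide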
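Test system – human fibrin DD(E) · Times – 10 min preincubation, 3 h with tracer, room temperature · Detection – fluorescence polarization of the labelled Tn7 tracer · Measure – percent inhibition normalized to high-control wells · Benchmarks – high control wells with 10 µM unlabelled Aha-Tn7 peptide (full inhibition) · Repeats – singlicate testing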
DDE Tn6 FP inh – inhibitors of Tn6 peptide binding to fibrin DD(E), primary screen, biochemical, fluorescence polarization, human fibrin, Tn6 probe; Fibrinogen beta chain (Homo sapiens), P02675; Fibrin DD(E) TRITC-Tn6 fluorescence polarization displacement; inhibition, % at 8.3 µM; 370,000 compounds, 0.21% hits;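 active means inhibition above a per-campaign cutoff: mean of compounds within control limits plus 3 SD, cut at about 15% in these data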;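 further: 0% = median of all compound wells on the plate and 100% = blocking peptide control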
HTRA1 inhibitor – HTRA1 serine protease inhibitors, primary screen, biochemical, fluorescence polarization, HTS; recombinant HTRA1, FP-rhodamine activity-based probe; inhibition, % at 5.96 µM; 340,000 compounds, 0.5% hits; AID 504803, 2011; in the data active means inhibition above about 36%;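 further: 0% = enzyme with DMSO and 100% = wells lacking enzyme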
Tn6 DDE ctr – DD(E)-Tn6 binding inhibition, counter-screen. shares compounds with DDE Tn6 FP inh. Fibrin DD(E), TRITC-Tn6 fluorescence polarization displacement; 0% = median of compound wells, not DMSO. inhibition, % at 8.3 µM. 680 compounds, 2% hits;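 active means inhibition above the mean of test compounds lying between the control limits plus 3 SD of those, cut at about 14% in these data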;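 further: 0% = median of compound wells and 100% = wells with Aha-Tn7 blocking peptide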
DDE Tn6 confirm – inhibitors of Tn6 peptide binding to fibrin DD(E), confirmation, biochemical, fluorescence polarization, human fibrin, Tn6 probe. shares compounds with DDE Tn6 FP inh. 680 compounds, 10% hits. AID 720631, 2013. inhibition, % at 8.3 µM. FP displacement of TRITC-Tn6 peptide from DD(E); 0% = per-plate median of test wells;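 active means inhibition above the mean of compounds lying within the control limits plus 3 SD, cut at about 16% in these data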;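 further: 100% = high control wells holding a competing inhibitor peptide at 10 µM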
Active calls of the source: *. The list is not random: actives were taken first. Their share in the collection is about 1.8%.

How did Cc1cc2ccccc2cc1CN1CCCCC1 do in these assays?
SIAE primary: 6.4; mABHD4 FP: -2.4; TCR CD3 inh: 1.5; Tn7 DDE FP: 5.2; DDE Tn6 FP inh: 16.3*; HTRA1 inhibitor: 4.0; Tn6 DDE ctr: -3.8; DDE Tn6 confirm: -4.2

Results for C=C1CCN(c2ccc(C(=O)NCc3ccc(OC)cc3)cc2[N+](=O)[O-])CC1 ?
SIAE primary: -1.5; mABHD4 FP: -6.7; TCR CD3 inh: -1.1; Tn7 DDE FP: -0.6; DDE Tn6 FP inh: 15.3*; HTRA1 inhibitor: -32.1; Tn6 DDE ctr: -3.0; DDE Tn6 confirm: -5.6

Results for Cc1ccc(C)c(Cn2nnc3c(=O)[nH]c(C4CCN(S(=O)(=O)c5ccc(S(=O)(=O)NC6CC6)cc5)CC4)nc32)c1 ?
SIAE primary: -41.7; mABHD4 FP: -52.1; TCR CD3 inh: 6.3; Tn7 DDE FP: -2.2; DDE Tn6 FP inh: 18.5*; HTRA1 inhibitor: -80.4; Tn6 DDE ctr: 6.3; DDE Tn6 confirm: 6.4

What do the screens show for `CCCCCN1CCCCC(NC(=O)c2cccc(C(F)(F)F)c2)C1=O` (stereo not drawn)?
SIAE primary: 2.7; mABHD4 FP: 3.1; Tn7 DDE FP: 2.8; DDE Tn6 FP inh: 4.9

What do the screens show for `C(=N\Nc1nncc2ccccc12)/c1cccnc1`?
SIAE primary: -4.7; mABHD4 FP: 4.5; Tn7 DDE FP: -4.8; DDE Tn6 FP inh: 0.5

Results for CCOc1ccc(N=c2scc(-c3ccccc3)n2CCO)cc1 ?
SIAE primary: 4.2; mABHD4 FP: 13.5; TCR CD3 inh: 3.2; Tn7 DDE FP: -4.1; DDE Tn6 FP inh: -3.1; HTRA1 inhibitor: -0.6

What do the screens show for `COc1cc2c(c(OC)c1OC)C1(CCCCC1)CC2NCC=C(C)C` (stereo not drawn)?
SIAE primary: -0.8; mABHD4 FP: -2.6; TCR CD3 inh: 2.5; Tn7 DDE FP: 5.3; DDE Tn6 FP inh: -0.1

Results for CCC(=O)Nc1cccc(C2=NOC3(C2)C[C@@H](C(N)=O)N(C(=O)COc2ccc(Cl)cc2)C3)c1 (stereo partly drawn) ?
SIAE primary: -5.9; mABHD4 FP: -4.4; TCR CD3 inh: 0.7; Tn7 DDE FP: -4.8; DDE Tn6 FP inh: -9.2; HTRA1 inhibitor: -12.1

What do the screens show for `Cc1cc(N2CCNC[C@H]2C)ccc1N1CCN(Cc2ccccc2)[C@H](C)C1`?
SIAE primary: 5.7; mABHD4 FP: 4.9; TCR CD3 inh: -0.2; Tn7 DDE FP: -3.9; DDE Tn6 FP inh: 5.0

Results for CCCCN1CC(COCc2ccccc2)Oc2cccc(Oc3ccc(OC)cc3)c2S1(=O)=O (stereo not drawn) ?
SIAE primary: -6.3; mABHD4 FP: 4.8; TCR CD3 inh: 3.3; Tn7 DDE FP: 2.7; DDE Tn6 FP inh: -6.6; HTRA1 inhibitor: -21.4

Results for Cc1occc1C(=O)NCCCCNC(=O)c1ccoc1C ?
SIAE primary: 5.3; mABHD4 FP: -4.3; TCR CD3 inh: 6.7; Tn7 DDE FP: 6.0; DDE Tn6 FP inh: 0.7; HTRA1 inhibitor: 9.2

Results for O=C(COC(=O)c1ccccc1NC(=O)c1ccccc1)c1cccc([N+](=O)[O-])c1 ?
SIAE primary: -7.6; mABHD4 FP: -0.4; TCR CD3 inh: 4.1; Tn7 DDE FP: 3.0; DDE Tn6 FP inh: 16.8*; HTRA1 inhibitor: 0.5; Tn6 DDE ctr: 2.9; DDE Tn6 confirm: 5.2

What do the screens show for `CCCN1CCN(C(=O)Nc2ccc(OCC)cc2)CC1`?
SIAE primary: 1.2; mABHD4 FP: 1.6; TCR CD3 inh: 1.8; Tn7 DDE FP: -2.2; DDE Tn6 FP inh: 15.2*; HTRA1 inhibitor: 3.4; Tn6 DDE ctr: -2.7; DDE Tn6 confirm: -2.5

Results for O=c1c2cccnc2[nH]c(=S)n1CCCN1CCN(c2ccccc2F)CC1 ?
SIAE primary: -4.4; mABHD4 FP: 1.4; TCR CD3 inh: 3.0; Tn7 DDE FP: 6.9; DDE Tn6 FP inh: 17.4*; HTRA1 inhibitor: -4.6; Tn6 DDE ctr: 1.4; DDE Tn6 confirm: -0.8

Results for COc1ccc(C(=O)NCc2ccc3c(c2)cc(C)n3C)cc1 ?
SIAE primary: -2.6; mABHD4 FP: 14.0; TCR CD3 inh: 16.0; Tn7 DDE FP: -2.4; DDE Tn6 FP inh: 19.1*; HTRA1 inhibitor: 5.8; Tn6 DDE ctr: 5.7; DDE Tn6 confirm: -1.1

How did CCc1cc2c(nc1CC)CCCN2Cc1ccccc1C(F)(F)F do in these assays?
SIAE primary: -6.3; mABHD4 FP: -17.8; TCR CD3 inh: -9.6; Tn7 DDE FP: -1.2; DDE Tn6 FP inh: -3.5

Results for COc1nc(OC)nc(N2CCC(C(=O)NCc3cccc(OC)c3OC)CC2)n1 ?
SIAE primary: -0.8; mABHD4 FP: 1.7; Tn7 DDE FP: -2.5; DDE Tn6 FP inh: 7.6

Results for COc1ccccc1C(C)NCC(=O)NC(=O)NCc1ccco1 (stereo not drawn) ?
SIAE primary: -1.8; mABHD4 FP: -2.0; TCR CD3 inh: 0.9; Tn7 DDE FP: 3.9; DDE Tn6 FP inh: 56.9*; HTRA1 inhibitor: -0.7; Tn6 DDE ctr: -4.9; DDE Tn6 confirm: -7.9

Results for N#CC(C#N)=c1ccc2c(c1)NC1(CCCCC1)N=2 ?
SIAE primary: -9.9; mABHD4 FP: -4.4; TCR CD3 inh: -32.6; Tn7 DDE FP: 4.5; DDE Tn6 FP inh: 41.8*; HTRA1 inhibitor: 18.4; Tn6 DDE ctr: 11.4; DDE Tn6 confirm: 34.4*

How did Cc1cccc(-c2cc(N3CCCN(C)CC3)n3nccc3n2)c1 do in these assays?
SIAE primary: 0.8; mABHD4 FP: -4.5; TCR CD3 inh: 3.9; Tn7 DDE FP: 2.9; DDE Tn6 FP inh: 16.2*; Tn6 DDE ctr: -0.4; DDE Tn6 confirm: 8.3

What do the screens show for `COc1ccc2ccccc2c1C=NNC(=O)c1cc(-c2ccc(C)c(C)c2)n[nH]1`?
SIAE primary: -31.2; mABHD4 FP: -70.8; Tn7 DDE FP: -0.6; DDE Tn6 FP inh: 25.5*; Tn6 DDE ctr: 12.3; DDE Tn6 confirm: 16.0*
